How the values were obtained:
[1] = Percent injected dose per gram liver at 6 hr; type: functional
In short: (§1)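 Immature (25 day) female Sprague-Dawley rats (ca. 50 g) were dosed iv (jugular or tail vein) in ethanol plus 0.9% NaCl/rat serum (1:1). Doses were 2 μCi of [125I]iodonorhexestrol (≤15 pmol/dose), or 2 μCi each of [77Br]bromonorhexestrol (≤1.25 pmol/dose) and 16α-[125I]iodoestradiol (2 pmol/dose). Rats were killed at 1, 3 or 6 h; blood and tissues were weighed and γ-counted. Thyroid weight assumed 0.005 g/100 g body weight. Mean ± SD.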

[2] = organism: Rattus norvegicus; test: Percent injected dose per gram lung at 6 hr; type: functional; in short: as §1
[3] = organism: Rattus norvegicus; test: Percent injected dose per gram kidney at 1 hr with unlabeled estradiol; type: functional
In short: (§2)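 Immature (25-day, ca. 50 g) Sprague-Dawley female rats received an iv injection (jugular or tail vein) of HPLC-purified tracer in ethanol plus 0.9% NaCl/rat serum 1:1. Doses were 2 μCi [125I]iodo tracer (≤15 pmol), or 2 μCi [77Br]bromo tracer (≤1.25 pmol) with 2 μCi 16α-[125I]iodoestradiol. Animals were killed at 1 h; blood and tissues were weighed and γ-counted. Blocking: coinjected unlabeled estradiol, 9 μg (iodo) or 18 μg (bromo). Mean ± SD.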

[4] = organism: Rattus norvegicus; test: Percent injected dose per gram Ovaries at 1 hr; type: functional; in short: as §2
[5] = organism: Rattus norvegicus; test: Percent injected dose per gram blood at 6 hr; type: functional
In short: (§3)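 Dual-label study in immature 25-day female Sprague-Dawley rats (ca. 50 g). Each received 2 μCi [77Br]bromo tracer (≤1.25 pmol/dose) and 2 μCi 16α-[125I]iodoestradiol (2 pmol/dose) by tail or jugular vein, in ethanol diluted with saline/rat serum 1:1. Rats were killed at 3 or 6 h; blood and 11 tissues were weighed and counted. Five rats per time point; mean ± SD.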

[6] = Kidney/blood distribution ratio was determined in immature female rats at 1 hr with unlabeled estradiol; type: functional; in short: as §2
[7] = organism: Rattus norvegicus; test: Percent injected dose per gram lung at 1 hr; type: functional; in short: as §1
[8] = Thyroid/blood distribution ratio was determined in immature female rats at 1 hr; type: functional; in short: as §1
[9] = organism: Rattus norvegicus; test: Percent injected dose per gram liver at 1 hr with unlabeled estradiol; type: functional
In short: (§4)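 Same iv biodistribution in immature female rats, killed at 1 h, with unlabeled estradiol coinjected to block receptor uptake: 9 μg with [125I]iodonorhexestrol (3 rats), 18 μg with the [77Br]bromonorhexestrol/16α-[125I]iodoestradiol pair (5 rats). Tissue and blood radioactivity were counted as % injected dose/g and tissue-to-blood ratio.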

[10] = Uterus/blood distribution of compound was measured in immature female rats at 1 hr with unlabeled estradiol; type: functional; in short: as §4
[11] = Thyroid/blood distribution ratio was determined in immature female rats at 1 hr with unlabeled estradiol; type: functional; in short: as §4
[12] = organism: Rattus norvegicus; test: Percent injected dose per gram spleen at 1 hr; type: functional; in short: as §1
[13] = organism: Rattus norvegicus; test: Percent injected dose per gram blood at 1 hr; type: functional; in short: as §2
[14] = organism: Rattus norvegicus; test: Percent injected dose per gram Muscle at 1 hr with unlabeled estradiol; type: functional; in short: as §2
[15] = Spleen/blood distribution ratio was determined in immature female rats at 1 hr with unlabeled estradiol; type: functional
[16] = Thyroid/blood distribution ratio was determined in immature female rats at 6 hr; type: functional; in short: as §1
[17] = Liver/blood distribution ratio was determined in immature female rats at 1 hr with unlabeled estradiol; type: functional; in short: as §2
[18] = organism: Rattus norvegicus; test: Percent injected dose per gram lung at 1 hr with unlabeled estradiol; type: functional; in short: as §4
[19] = organism: Rattus norvegicus; test: Percent injected dose per gram esophagus at 1 hr with unlabeled estradiol; type: functional; in short: as §2
[20] = Lung/blood distribution ratio was determined in immature female rats at 1 hr with unlabeled estradiol; type: functional; in short: as §2
[21] = organism: Rattus norvegicus; test: Solvolytic stability was measured relative to p-hydroxyphenethyl bromide; type: functional
In short: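 Solvolysis rates were measured in 40% ethanol-water at 50 °C, buffered to pH 7. Values are 1/k_rel = (k_compound/k_p-hydroxyphenylethyl bromide)^-1.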

[22] = Lung/blood distribution ratio was determined in immature female rats at 1 hr; type: functional; in short: as §2
[23] = organism: Rattus norvegicus; test: Percent injected dose per gram Uterus at 1 hr with unlabeled estradiol.; type: functional; in short: as §2
[24] = organism: Rattus norvegicus; test: Percent injected dose per gram thyroid at 1 hr; type: functional, Thyroid gland; in short: as §1
[25] = organism: Rattus norvegicus; test: Percent injected dose per gram esophagus at 6 hr; type: functional; in short: as §3
[26] = Esophagus/blood distribution ratio was determined in immature female rats at 3h; type: functional; in short: as §3
[27] = Muscle/blood distribution ratio was determined immature female rats at 1 hr with unlabeled estradiol; type: functional; in short: as §2
[28] = organism: Rattus norvegicus; test: Percent injected dose per gram liver at 3h; type: functional; in short: as §1

For CC[C@H](c1ccc(O)cc1)[C@@H](CBr)c1ccc(O)cc1, the Injected dose [1] was 0.93%, the Injected dose [2] was 1.02% and the Injected dose [3] was 0.7%. The Injected dose [4] was 1.38%, the Injected dose [5] was 1.36% and the Ratio [6] was 0.84. For the same compound, the Injected dose [7] was 0.42%, the Ratio [8] was 0.32 and the Injected dose [9] was 1.46%. The Ratio [10] was 0.98, the Ratio [11] was 0.25 and the Injected dose [12] was 0.38%. The Injected dose [13] was 0.75%, the Injected dose [14] was 0.3% and the Ratio [15] was 0.51. The Ratio [16] was 0.13, the Ratio [17] was 1.51 and the Injected dose [18] was 0.8%. For the same compound, the Injected dose [19] was 0.56%, the Ratio [20] was 0.82 and the 1/krel [21] was 1.17. For the same compound, the Ratio [22] was 0.6, the Injected dose [23] was 0.95% and the Injected dose [24] was 0.26%. The Injected dose [25] was 0.68%, the Ratio [26] was 0.49 and the Ratio [27] was 0.31. The Injected dose [28] was 1.05%.

— ChEMBL document CHEMBL1121966, “(2R*,3S*)-1-[125I]Iodo-2,3-bis(4-hydroxyphenyl)pentane ([125I]iodonorhexestrol) and (2R*,3S*)-1-[77Br]Bromo-2,3-bis(4-hydroxyphenyl)pentane ([77Br]bromonorhexestrol), two gamma-emitting estrogens that show receptor-mediated uptake by target tissues in vivo” (1982)
